HGIII-sPLA2 inh – Inhibits HGIII-sPLA2 liposome hydrolysis, primary screen; Q9NZ20; QFRET BODIPY PC-A2 liposome hydrolysis, fluorescence; inhibition, % at 12.2 µM; 370,000 compounds, 0.56% hits; AID 743126;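 active means inhibition above mean plus 3 SD of compounds lying within the high and low control bounds, cut at about 19% in these data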
Target sequence (Q9NZ20 whole entry, looked up): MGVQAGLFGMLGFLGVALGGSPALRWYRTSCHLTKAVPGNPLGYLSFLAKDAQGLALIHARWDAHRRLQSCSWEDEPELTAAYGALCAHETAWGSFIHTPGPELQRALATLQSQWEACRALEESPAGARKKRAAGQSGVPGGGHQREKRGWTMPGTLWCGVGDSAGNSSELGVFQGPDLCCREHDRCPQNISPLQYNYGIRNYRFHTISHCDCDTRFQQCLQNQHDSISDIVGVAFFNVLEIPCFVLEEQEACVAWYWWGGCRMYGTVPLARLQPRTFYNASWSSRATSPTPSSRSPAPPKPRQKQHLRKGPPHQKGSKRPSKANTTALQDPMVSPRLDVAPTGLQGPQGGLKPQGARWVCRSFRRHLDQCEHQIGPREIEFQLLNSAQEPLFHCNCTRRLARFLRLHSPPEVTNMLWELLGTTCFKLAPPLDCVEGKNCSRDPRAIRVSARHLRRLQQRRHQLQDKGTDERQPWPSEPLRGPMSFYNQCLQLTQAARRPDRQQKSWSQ
IMP-1 inh – blocks Pseudomonas aeruginosa IMP-1 metallo-beta-lactamase. purified IMP-1, nitrocefin hydrolysis, epi-absorbance fluorescence. inhibition, % at 5.6 µM. 290,000 compounds, 0.45% hits. AID 1556;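 active means inhibition above the mean plus 3 SD of all compounds in the same screening run, cut at about 4.5% in these data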
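Test system: recombinant IMP-1 enzyme, purified / Medium: HEPES buffer pH 7.1 with ZnSO4 and Brij 35 / Doses: single dose, 5.6 µM / Times: 25 °C, 15 min preincubation, 25 min reaction / Detection: Epi-absorbance via hydrolysed-nitrocefin quenching of white-plate fluorescence, 480/530 nm, EDTA stop / Evaluation: percent inhibition from optical density relative to buffer-blank wells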
VIM-2 inhibitor – inhibitors of Pseudomonas aeruginosa VIM-2 metallo-beta-lactamase. purified VIM-2, nitrocefin hydrolysis, epi-absorbance fluorescence. inhibition, % at 5.6 µM. 290,000 compounds, 0.89% hits;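 active means inhibition above the mean of all tested compounds plus 3 SD, cutoff set per screening run, cut at about 7.5% in these data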;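 further: red hydrolysis product quenches plate fluorescence so inhibitors raise well fluorescence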
PfM18AAP inh – PfM18AAP enzyme inhibition | inhibition, % at 7.35 µM | AID 1822 | 290,000 compounds, 1.2% hits | recombinant PfM18AAP, H-Glu-NHMec fluorogenic cleavage;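 active means inhibition above the campaign mean inhibition over all tested compounds plus 3 SD, cut at about 28% in these data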
hGIII sPLA2 conf – human GIII-sPLA2 inhibition, confirmation; shares compounds with HGIII-sPLA2 inh; inhibition, % at 12.2 µM; recombinant hGIII-sPLA2, BODIPY PC-A2 QFRET fluorescence; 2,000 compounds, 34% hits;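 active means mean inhibition across triplicates above the hit cutoff set in the earlier primary screen, cut at about 19% in these data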
535nm interf – counter-screen for HGIII-sPLA2 inhibitors: 535nm fluorescence interference | shares compounds with HGIII-sPLA2 inh | BODIPY FL product fluorescence interference, QFRET | inhibition, % at 12.2 µM | 2,000 compounds, 8.5% hits | AID 743282;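 active means average inhibition above the solvent-only control mean plus 3 SD, cut at about 6% in these data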
535nm interf DR – interferes with 535nm fluorescence in dose response counter-screen; shares compounds with HGIII-sPLA2 inh; BODIPY FL product fluorescence interference, cell-free; IC50, µM; 240 tested, under 10 active; AID 743455;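 active means IC50 at or below 10 µM; inactive means IC50 above 10 µM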
A number is an active result; i = inactive; nt = no result shown. The list is not random: actives were taken first. Their share in the collection is about 2.4%.

SMILES | HGIII-sPLA2 inh | IMP-1 inh | VIM-2 inhibitor | PfM18AAP inh | hGIII sPLA2 conf | 535nm interf | others
Cc1ccc(-n2c(SCC(=O)Nc3cccc4ccccc34)nnc2-c2ccccc2)cc1 | i | nt | nt | nt | nt | nt
Cc1cccc2c(N=Nc3ccccc3)c(O)[nH]c12 | i | i | i | i | nt | nt
O=C(NNC(=O)c1ccccc1O)c1ccc(Cl)c(S(=O)(=O)N2CCCCC2)c1 | 19.6 | nt | nt | nt | i | i
CO[C@H]1CN(C)C(=O)c2cc(NC(=O)C3CCOCC3)ccc2OC[C@H](C)N(Cc2nccs2)C[C@H]1C | i | nt | nt | nt | nt | nt
Cc1cccc(NC(=S)NNC(=O)c2ccc3c(c2)OCO3)c1 | 22.9 | i | i | i | 42.9 | i | 535nm interf DR=i
CCN(CC)CCCNC1CCS(=O)(=O)C1 (centres undefined) | i | i | i | i | nt | nt
CC1CCCC(NC(=O)COC(=O)/C=C/c2ccc([N+](=O)[O-])cc2)C1C (centres undefined) | 19.4 | nt | nt | nt | i | i
NCCOc1ccc(C23CC4CC(CC(C4)C2)C3)cc1 | 31 | i | i | i | i | i
COc1cc(N(C)C)ccc1C=c1c2ccccc2n2c1cc(-c1ccccc1)[n+]2C | 45 | nt | nt | nt | 52 | i | 535nm interf DR=i
CC(C)c1ccc(C2NC(=S)NC3=C2C(=O)CCC3)cc1 (centres undefined) | 24.2 | i | i | i | i | i
O=C(C[C@H]1C[C@@H]2c3cc(NC(=O)c4ccc5c(c4)OCO5)ccc3O[C@@H]2[C@H](CO)O1)NCc1cc(F)ccc1F | i | nt | nt | nt | nt | nt
O=C(c1ccccc1)N1CCN(CC(O)COCC2CC=CCC2)CC1 (centres undefined) | i | i | i | i | nt | nt
COCCn1c(C)cc(C(=O)COC(=O)c2cncc(Br)c2)c1C | 21.3 | i | i | i | i | i
CC/C(=N/NC(=O)c1ccc(Br)cc1)c1ccc(OCCN2CCOCC2)cc1 | 20.7 | i | i | i | i | i
Cc1cccc(OCCNc2cc(N3CCOCC3)ccc2[N+](=O)[O-])c1 | 19 | i | i | i | i | i
O=C(Nc1ccccc1Oc1ccccc1)c1cc([N+](=O)[O-])ccc1Cl | 23.1 | i | i | i | i | i
CCCCC(=O)NC(c1ccccc1Cl)c1ccc2cccnc2c1O (centres undefined) | 28.2 | i | i | i | 24.9 | i
Cc1cc(C(=O)C(C)OC(=O)c2ccc(NC(=O)CC#N)cc2)c(C)n1-c1ccc(OC(F)F)cc1 (centres undefined) | i | nt | nt | nt | nt | nt
Cc1nn(S(=O)(=O)c2cccc([N+](=O)[O-])c2)c(C)c1Br | i | i | i | i | nt | nt
CC(C)(C)NC(=O)c1cccc2c1OC(C)(C)C2 | 23.9 | i | i | i | i | i
O=C(N/C(=C\c1ccccc1)C(=O)N1CCN(CCO)CC1)c1ccccc1 | 21 | i | i | i | i | i
O=C(NCc1ccccc1)[C@H]1CCCN1C(=O)[C@H]1CCCN1C(=O)c1ccccc1 | i | nt | nt | nt | nt | nt
CN(C)S(=O)(=O)c1cccc(C(=O)Nc2ccc(N3CCOCC3)cc2)c1 | 24.5 | i | i | i | i | i
Cc1cccn2c(=O)c3cc(C(=O)N4CCN(C(=O)c5ccco5)CC4)n(C)c3nc12 | i | i | i | i | nt | nt
COc1ccc(Cl)cc1-c1cc(C(=O)NCc2cccc(C(F)(F)F)c2)[nH]n1 | i | nt | nt | nt | nt | nt
SMILES | HGIII-sPLA2 inh | IMP-1 inh | VIM-2 inhibitor | PfM18AAP inh | hGIII sPLA2 conf | 535nm interf | others
CC(C)CCNC(=S)Nc1ccc2nc3n(c(=O)c2c1)CCCCC3 | 19.9 | i | i | i | i | i
O=C(OCC(=O)N1CCN(C(=O)c2ccco2)CC1)c1cc(-c2ccc(F)cc2)nc2ccccc12 | i | i | i | i | nt | nt
O=C(C[n+]1ccc(/C=N/O)cc1)N1CCCCC1 | 22 | i | i | i | i | i
O=C(CSc1ccccn1)c1ccc(F)cc1 | i | i | i | i | nt | nt
COc1cc(C)nc(NS(=O)(=O)c2ccccc2Cl)n1 | i | i | i | i | nt | nt
O=C(Nc1ccc(C(=O)NCCCN2CCN(c3ccc(F)cc3)CC2)cc1)C1=CSCCO1 | i | i | i | i | nt | nt
CO/N=C1\CCn2c1c(C)c1ccccc12 | 19.8 | i | i | i | i | i
Cc1ccc(-c2nc3cc(C)c(Br)c(C)n3c2Cc2ccccc2)cc1 | i | nt | nt | nt | nt | nt
S=C1NC2(CCCCC2)Cc2ccccc21 | 21 | i | i | i | i | i
NC(c1csc(Nc2nncc3ccccc23)n1)C1CCCCC1 (centres undefined) | 19.7 | nt | nt | nt | i | i
OC(c1ccc(F)c(F)c1)c1nc(-c2ccoc2)cs1 (centres undefined) | i | nt | nt | nt | nt | nt
O=C(Nc1ccc(N2CCCC2)cc1)c1cccc(Cl)c1 | 24.4 | i | i | i | 25.3 | i
CN(C)c1ccc(C=c2c3ccccc3n3c2cc(-c2ccccc2)[n+]3C)cc1 | 31 | nt | nt | nt | 56 | i | 535nm interf DR=i
COCCn1c(SCC(=O)NCC2CCCO2)nc2c(c1=O)SC(C)C2 (centres undefined) | 19.7 | i | i | i | i | i
O=C(Nc1nc2ccccc2[nH]1)c1cc(F)cc(F)c1 | 24.5 | i | i | i | 20.9 | i
Cc1ccc(NC(=O)c2cccc(-n3cnnn3)c2)cc1Cl | i | nt | nt | nt | nt | nt
NS(=O)(=O)c1ccc(NC(=O)CSc2ncn[nH]2)cc1 | i | i | i | i | nt | nt
CC(=O)Nc1sc(N/N=C\c2cccc(Cl)c2)nc1-c1cccs1 | 25.0 | i | i | i | 35.4 | 13.6
CC(C)n1c(=O)c2ccccc2n1CC(=O)N1CCOCC1 | i | nt | nt | nt | nt | nt
O=C(NCc1ccccc1)[C@H]1CCCN1C(=O)[C@H]1CCCN1C(=O)c1ccc(Cl)cc1 | 22 | nt | nt | nt | i | i
CN(CC(=O)NCC1CCCO1)S(=O)(=O)c1ccc2ccccc2c1 (centres undefined) | i | nt | nt | nt | nt | nt
CCCCC(=O)NC(c1ccc(C(C)C)cc1)c1ccc2cccnc2c1O (centres undefined) | i | i | i | i | nt | nt
O=C(NC(=S)N1CCN(C/C=C/c2ccccc2)CC1)c1c(F)cccc1F | 26.9 | i | i | i | 24.2 | i
Cc1ccc(N2CCOCC2)c2c1C(=O)c1ccccc1C2=O | 25 | i | i | i | 29 | i | 535nm interf DR=i
Cc1cccc(N2C(=O)CCC2=O)n1 | 20 | i | i | i | i | i
SMILES | HGIII-sPLA2 inh | IMP-1 inh | VIM-2 inhibitor | PfM18AAP inh | hGIII sPLA2 conf | 535nm interf | others
CC1CCCCC1NC(=O)CSC1=Nc2ccccc2C2CC=NN12 (centres undefined) | 20 | nt | nt | nt | i | i
COc1cc(/C=N/n2c(C)nc3ccccc3c2=O)cc(OC)c1O | i | i | i | i | nt | nt
O=C(Nc1ccc(Nc2ccccc2)cc1)c1cc([N+](=O)[O-])ccc1Cl | i | i | i | i | nt | nt
COc1ccc(-n2c(O)c(C=NC3CC3)c(=O)[nH]c2=O)cc1 | i | i | i | i | nt | nt
COC(=O)[C@]12C[C@H](CC(=O)NCCC(C)C)C(=O)N(CCC3=CCCCC3)C1=C[C@H](C(C)(C)C)O[C@@H]2C | i | nt | nt | nt | nt | nt
CC(C)Nc1nc(Nc2ccccc2Cl)c2sccc2n1 | i | nt | nt | nt | nt | nt
COC(=O)[C@]12C[C@H](CC(=O)N3CCCC3)C(=O)N(Cc3ccc(Cl)cc3Cl)C1=C[C@H](C(C)C)O[C@@H]2C1CC1 | i | nt | nt | nt | nt | nt
COC(=O)[C@]12C[C@H](CC(=O)N3CCN(C(=O)C4CC4)CC3)C(=O)N(Cc3ccco3)C1=C[C@H](COCc1ccccc1)O[C@@H]2C | i | nt | nt | nt | nt | nt
O=C(NCc1ccncc1)C12CC3CC(CC(C3)C1)C2 | i | i | i | i | nt | nt

From PubChem BioAssay
